Measured values published in ChEMBL document CHEMBL3994605, “Synthesis and biological evaluation of curcumin inspired indole analogues as tubulin polymerization inhibitors” (Eur J Med Chem, 2017).

Columns and labels:
Format in all cases: functional, cell-based
[1] = tested on: DU-145; test: Antiproliferative activity against human DU145 cells after 48 hrs by MTT assay; conditions: DU-145, 48 h
In short: (§1)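 MTT read-out. Cells were seeded at 5 × 10^3 per well in DMEM or RPMI with 10% FBS and grown 24 h at 37 °C in CO2. Compound dilutions in medium, with vehicle control, were then added for 48 h. MTT (0.5 mg/mL in medium) was given for 4 h, formazan was dissolved in DMSO, and A570 was read. IC50 was taken from concentration–response curves as mean ± SD of three experiments run in triplicate.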

[2] = tested on: HGC-27; test: Antiproliferative activity against human HGC27 cells after 48 hrs by MTT assay; conditions: HGC-27, 48 h; in short: as §1
[3] = tested on: BT-549; test: Antiproliferative activity against human BT549 cells after 48 hrs by MTT assay; conditions: BT-549, 48 h; in short: as §1
[4] = tested on: PC-3; test: Antiproliferative activity against human PC3 cells after 48 hrs by MTT assay; conditions: PC-3, 48 h; in short: as §1
[5] = tested on: HeLa; test: Antiproliferative activity against human HeLa cells after 48 hrs by MTT assay; in short: as §1
[6] = tested on: A549; test: Antiproliferative activity against human A549 cells after 48 hrs by MTT assay; conditions: A549, 48 h; in short: as §1
[7] = tested on: MDA-MB-231; test: Antiproliferative activity against human MDA-MB-231 cells after 48 hrs by MTT assay; conditions: MDA-MB-231, 48 h; in short: as §1
[8] = tested on: 4T1; test: Antiproliferative activity against mouse 4T1 cells after 48 hrs by MTT assay; conditions: 4T1, 48 h; in short: as §1

COc1ccc(OC)c(/C=C/C(=O)/C=C/c2cn(Cc3ccccc3)c3ccccc23)c1
IC50 [1]: > 50 µM | IC50 [2]: > 50 µM | IC50 [3]: > 50 µM | IC50 [4]: > 50 µM | IC50 [5]: > 50 µM | IC50 [6]: > 50 µM | IC50 [7]: > 50 µM | IC50 [8]: > 50 µM

COc1ccc(/C=C/C(=O)/C=C/c2cn(Cc3ccc(C(F)(F)F)cc3)c3ccccc23)cc1
IC50 [1]: > 50 µM | IC50 [2]: > 50 µM | IC50 [3]: > 50 µM | IC50 [4]: > 50 µM | IC50 [5]: > 50 µM | IC50 [6]: > 50 µM | IC50 [7]: > 50 µM | IC50 [8]: > 50 µM

COc1cc(OC)c(OC)cc1/C=C/C(=O)/C=C/c1cn(Cc2ccccc2)c2ccccc12
IC50 [1]: > 50 µM | IC50 [2]: > 50 µM | IC50 [3]: 40.6 µM | IC50 [4]: > 50 µM | IC50 [5]: 50.1 µM | IC50 [6]: > 50 µM | IC50 [7]: > 50 µM | IC50 [8]: 40.8 µM

COc1cc(/C=C/C(=O)CC(=O)/C=C/c2ccc(O)c(OC)c2)ccc1O [CURCUMIN]
IC50 [1]: 28.4 µM | IC50 [3]: 24.9 µM | IC50 [4]: 12.2 µM | IC50 [5]: 25.4 µM | IC50 [7]: 15.8 µM

O=C(/C=C/c1ccc(Cl)cc1)/C=C/c1cn(Cc2ccccc2)c2ccccc12
IC50 [1]: > 50 µM | IC50 [2]: > 50 µM | IC50 [3]: > 50 µM | IC50 [4]: > 50 µM | IC50 [5]: > 50 µM | IC50 [6]: > 50 µM | IC50 [7]: > 50 µM | IC50 [8]: > 50 µM

COc1cc(OC)c(/C=C/C(=O)/C=C/c2cn(Cc3ccc(F)cc3)c3ccccc23)c(OC)c1
IC50 [1]: > 50 µM | IC50 [2]: 50.8 µM | IC50 [3]: > 50 µM | IC50 [4]: > 50 µM | IC50 [5]: > 50 µM | IC50 [6]: > 50 µM | IC50 [7]: > 50 µM | IC50 [8]: > 50 µM

COc1cc(OC)c(/C=C/C(=O)/C=C/c2cn(Cc3ccc(C(F)(F)F)cc3)c3ccccc23)c(OC)c1
IC50 [1]: > 50 µM | IC50 [2]: > 50 µM | IC50 [3]: > 50 µM | IC50 [4]: > 50 µM | IC50 [5]: > 50 µM | IC50 [6]: > 50 µM | IC50 [7]: > 50 µM | IC50 [8]: > 50 µM

COc1cc(OC)c(/C=C/C(=O)/C=C/c2cn(Cc3ccccc3)c3ccccc23)c(OC)c1
IC50 [1]: > 50 µM | IC50 [2]: > 50 µM | IC50 [3]: > 50 µM | IC50 [4]: > 50 µM | IC50 [5]: 50.1 µM | IC50 [6]: > 50 µM | IC50 [7]: > 50 µM | IC50 [8]: > 50 µM

COc1cc(OC)c(OC)cc1/C=C/C(=O)/C=C/c1cn(Cc2ccc(C(F)(F)F)cc2)c2ccccc12
IC50 [1]: > 50 µM | IC50 [2]: 40.1 µM | IC50 [3]: 25.2 µM | IC50 [4]: > 50 µM | IC50 [5]: 50.6 µM | IC50 [6]: > 50 µM | IC50 [7]: > 50 µM | IC50 [8]: 25.9 µM

COc1ccc(/C=C/C(=O)/C=C/c2cn(Cc3ccc(F)cc3)c3ccccc23)cc1OC
IC50 [1]: > 50 µM | IC50 [2]: 50.3 µM | IC50 [3]: 30.1 µM | IC50 [4]: > 50 µM | IC50 [5]: > 50 µM | IC50 [6]: > 50 µM | IC50 [7]: > 50 µM | IC50 [8]: 40 µM

COc1ccc(/C=C/C(=O)/C=C/c2cn(Cc3ccccc3)c3ccccc23)cc1
IC50 [1]: > 50 µM | IC50 [2]: > 50 µM | IC50 [3]: 40.1 µM | IC50 [4]: > 50 µM | IC50 [5]: > 50 µM | IC50 [6]: > 50 µM | IC50 [7]: > 50 µM | IC50 [8]: 50.2 µM

COc1ccc(/C=C/C(=O)/C=C/c2cn(Cc3ccc(F)cc3)c3ccccc23)cc1
IC50 [1]: > 50 µM | IC50 [2]: > 50 µM | IC50 [3]: > 50 µM | IC50 [4]: > 50 µM | IC50 [5]: > 50 µM | IC50 [6]: > 50 µM | IC50 [7]: > 50 µM | IC50 [8]: > 50 µM

COc1ccc(OC)c(/C=C/C(=O)/C=C/c2cn(Cc3ccc(F)cc3)c3ccccc23)c1
IC50 [1]: > 50 µM | IC50 [2]: > 50 µM | IC50 [3]: 50.1 µM | IC50 [4]: > 50 µM | IC50 [5]: 50.9 µM | IC50 [6]: > 50 µM | IC50 [7]: > 50 µM | IC50 [8]: > 50 µM
